N-glyco inh = N-linked glycosylation inhibition. D54 ERlucT glycosylation luciferase reporter, 24 h; percent of 100 nM tunicamycin response. reporter increase, % at 12.5 µM. actives 0.23% (n = 360,000). AID 588692;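 active = mean luciferase reporter signal, scaled so untreated is 0 and the glycosylation-blocking control 100, at or above a set limit in every replicate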;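 also: luciferase carries N-glycosylation sites so blocking glycosylation raises the light; 0% = median of neutral control wells and 100% = median of 100 nM tunicamycin wells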
ALR inh = inhibitors of human sulfhydryl oxidase ALR; purified ALR, DTT oxidation, H2O2 HRP-luminol luminescence; inhibition, % (concentration not given with the values); actives 3.8% (n = 290,000);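 active = mean replicate inhibition above about 79%, with every replicate also reaching it, limit read from the data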
Target sequence (P55789 whole entry, looked up): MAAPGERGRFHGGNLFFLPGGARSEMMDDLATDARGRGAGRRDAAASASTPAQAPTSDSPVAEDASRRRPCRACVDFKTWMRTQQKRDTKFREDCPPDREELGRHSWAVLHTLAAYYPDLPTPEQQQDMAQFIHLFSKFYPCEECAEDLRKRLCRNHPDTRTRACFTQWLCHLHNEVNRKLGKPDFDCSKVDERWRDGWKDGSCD
T cell modulator = T cell immune modulation candidate; response (vesicle binding), % at 7 µM; actives 0.068% (n = 330,000); 2C CD8+ T cell-vesicle binding, flow cytometry; hits give low values;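 active = response, share of CD8 T cells binding vesicles, and their 90th percentile fluorescence all below set limits, cut at about 80% in these data, passing the limit was not always enough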;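 also: values below 100% mean blocked vesicle binding to the CD8+ T cells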
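Material: 2C TCR transgenic mouse naive CD8+ T cells, MACS-purified. Also added: QL9-charged Drosophila Ld/ICAM-1/B7-1 vesicles. Timing: binding 1.5 h at 37 °C. Measured by: high-throughput flow cytometry with anti-B7-1 and anti-CD8 staining. Read-out: percent CD8+ FL2 mean versus row control. Controls: Unloaded micro-vesicles (low), QL9 vesicles with 0.7% DMSO (high).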
An asterisk follows results filed as active; ? = inconclusive; · = no result shown. The sample as a whole holds a higher share of hits than the screen did.

SMILES	N-glyco inh	ALR inh	T cell modulator
COc1cc(NS(=O)(=O)c2ccc(Nc3nc(-c4ccccc4)cs3)cc2)nc(OC)n1	1.8	96.1*	246.6
Cc1nc(C)c(/C(O)=C\c2nc3ccc([N+](=O)[O-])cc3oc2=O)o1	-2.7	98.9*	128.4
COc1ccc(C(CNC(=O)CCNS(=O)(=O)c2ccc(Br)cc2)N2CCOCC2)cc1 (configuration not stated)	1.2	·	·
CCOC(=O)C1CCC(=O)C1 (configuration not stated)	1.2	·	·
COc1ccc(NC(=O)CSC2CC(=O)N(c3ccc4c(c3)OCCO4)C2=O)cc1 (configuration not stated)	1.5	98.5*	240.2
COc1ccc(C(=O)NCc2nc(C)c(C)s2)cc1OC1CCN(C(C)C)CC1	-0.4	1.8	265.1
CCc1n[nH]c(=S)n1/N=C/c1cc(Br)c(O)c(OC)c1	1.7	68.3	181.3
S=C(Sc1ccc(Cl)cc1)Sc1ccc(Cl)cc1	·	5.2	132.6
CCOc1ccc(CCNC(=O)CCS(=O)(=O)c2ccc(Br)cc2)cc1OCC	1.8	·	146.6
COc1ccc(N2CCN(CC(O)COc3c(OC)cccc3OC)CC2)cc1 (configuration not stated)	1.3	42.6	198.1
COc1ccc(N2C(=O)c3ccc(C(=O)Nc4ccc(NC(C)=O)cc4)cc3C2=O)cc1	0.6	-0.4	226.0
CCOC(=O)c1c(NC(=O)CSC(=S)N2CCOCC2)sc(C)c1C	1.5	98.0*	253.3
O=S(=O)(c1cccc(-c2cn3ccccc3n2)c1)N1CCCCC1	-2.4	-10.1	374.7
CCCCc1c(O)nc(SCC(=O)Nc2ccc(C)cc2)n(-c2ccc(OC)cc2)c1=O	3.6	98.8*	327.7
Cc1noc(C)c1COc1ccc(C(=O)NNC(=O)c2ccccc2)cc1	23.1	-1.3	206.7
NS(=O)(=O)c1ccc(N/N=C/c2ccc(C(=O)O)cc2)c([N+](=O)[O-])c1	2.2	-5.4	436.4
O=C(O)c1ccccc1N=Nc1ccc(O)cc1	-7.1	99.1*	324.2
Oc1ccc(/C=N/NC(=S)N2CCOCC2)cc1	-0.3	99.0*	523.7
COc1ccc(NC(=O)CSc2nnnn2C)cc1	3.1	-5.7	360.6
CN(C(=O)c1cccc(S(=O)(=O)NCc2ccccc2)c1)C1CCCCC1	-1.7	·	415.4
Cn1c(CO)nc2cc(N)ccc21	1.7	79.6*	854.4
COc1cc(/C=C2\C(=O)NN(c3ccccc3)C2=O)ccc1OCC(N)=O	·	96.2*	287.5
O=C(NNc1nc2ccccc2s1)Nc1ccc(F)cc1	0.8	-5.9	232.1
N#CC1=C(C2CC2)CC(c2ccccc2)C(C#N)=C1N (configuration not stated)	-0.8	3.7	217.9
O=C1CSC(c2cccnc2)N1c1ccc(F)cc1 (configuration not stated)	3.2	99.1*	542.4
SMILES	N-glyco inh	ALR inh	T cell modulator
O=C1NCCCC2c3c(cc(Br)c(O)c3Br)OC12N1CCOCC1 (configuration not stated)	1.3	94.1*	272.2
COc1cc(/C=N/NC(=O)CCn2nnc3ccccc32)ccc1O	0.0	99.1*	206.8
CCC(=O)N1CCN=C1SCc1ccc(Cl)cc1	-1.9	98.1*	261.3
COc1ccc(N(CC(=O)NC2CC3CCC2C3)S(=O)(=O)c2ccc(C)cc2)cc1Cl (configuration not stated)	-4.2	·	·
COc1cc(/C=N/NC(=S)NCCN2CCOCC2)ccc1O	3.5	99.0*	61.7
COc1ccc2nc3n(c(=O)c2c1)-c1cc(Cl)ccc1C(=O)NC3Cc1ccccc1 (configuration not stated)	·	-0.1	267.9
CCOc1ccc(NC(=S)NC(C)C(c2ccccc2)N2CCN(C)CC2)cc1 (configuration not stated)	-1.6	-10.1	162.7
O=C(O)c1ccc(NC(=O)C(c2ccccc2)c2ccccc2)cc1	-0.5	-7.0	143.7
CC1CC(C)CN(C(=O)c2ccc3c(c2)OCCO3)C1 (configuration not stated)	-1.0	-5.4	190.2
COc1ccc(N2CCc3c(C)nc4c(OC)cccc4c32)cc1	35.4*	·	389.7
O=C(CSc1cnc2ccccc2n1)c1ccc(F)cc1	-19.3	97.1*	178.7
CCOC(=O)c1c(CSc2cccs2)n(C)c2cc(Br)c(O)c(CN(C)C)c12	-1.8	98.7*	229.4
O=C(COc1cccc(Cl)c1Cl)NC1CC1	3.1	·	284.6
O=C(Nc1ccc2snnc2c1)N1CCSCC1	3.2	92.9*	243.8
CCOC(=O)N1CCN(C(=O)/C=C/c2cccc([N+](=O)[O-])c2)CC1	1.0	0.0	192.3
CCOC(=O)c1c(C)oc(NC(=O)CCl)c1C(=O)OCC	1.3	42.1	116.6
CC(=O)c1ccc(S(=O)(=O)N2CCN(c3ccnc4cc(Cl)ccc34)CC2)cc1	-6.1	·	·
COc1ccc(CC2SC(=Nc3ccc(F)cc3)NC2=O)cc1 (configuration not stated)	-0.7	-1.6	281.4
Cc1sc2c(c1C)CN(CCN1CCOCC1)CN2C(=O)c1ccccc1	1.6	35.0	297.8
COc1cccc(/C=C2/C(=O)NN(c3ccccc3)C2=O)c1	0.9	?	180.5
COc1ccc2c(c1)CC(C)C/C2=N\NC(=O)c1ccco1 (configuration not stated)	-1.0	-2.8	516.5
Cc1ccc(S(=O)(=O)n2c(C)nc3cc(C)ccc32)cc1	-2.8	-3.1	161.0
O=C(CSc1ccccn1)Nc1nonc1[N+](=O)[O-]	-14.2	-56.8	323.3
COC(=O)c1ccc(CSc2nc3ccc(C)cc3[nH]2)o1	-0.2	95.3*	326.6
COc1c(/C=N/NC(=O)c2ccccc2O)c(CCN(C)C(C)=O)cc2c1OCO2	1.6	5.5	255.0
SMILES	N-glyco inh	ALR inh	T cell modulator
Cc1c(C)n2c(SCC(=O)N3CC(C)OC(C)C3)nnc2[nH]c1=O (configuration not stated)	-1.4	-0.7	307.7
COc1cccc(CN(C)C[C@@H]2OCc3cnnn3CCCC(=O)N([C@H](C)CO)C[C@H]2C)c1	2.8	·	·
CCOC(=O)N1CCN(Cc2nc(N)nc(Nc3ccc(Cl)cc3)n2)CC1	0.9	15.0	258.5
Cc1cccc(C)c1Nc1cn[nH]c1	0.0	·	·
Cn1nnnc1SCc1ccccc1F	-3.0	-3.3	117.7
Cc1cccc(NC(=O)CSCC(=O)N=c2sccn2C)c1	0.7	43.9	366.4
Cc1ccccc1NC(=O)Cc1nc(COC(=O)CCOc2ccccc2)cs1	1.5	-0.9	280.5
O=C(NCCCn1ncc2ccccc21)c1cc(COc2c(F)cccc2F)on1	-1.4	-4.7	107.4
CC(=Cc1ccccc1)C=C1SC(=S)N(CCCC(=O)Nc2ccc(C(=O)O)c(O)c2)C1=O	0.4	·	·
Cc1ccc(-c2nnn(CC(=O)N(CC3CCCO3)C(C(=O)NC(C)(C)C)c3ccc(F)cc3)n2)o1 (configuration not stated)	1.0	98.9*	809.6
O=C(O)c1ccc(-n2c(/C=C/c3cccc([N+](=O)[O-])c3)nc3ccccc3c2=O)cc1	3.6	90.4*	453.1
CCCS(=O)(=O)NC(=O)C1(C)CCCN(C(=O)c2cccc(Cl)c2)C1 (configuration not stated)	-0.4	·	·
Cc1ccc(/C=C/C(=O)NCc2ccc3c(c2)OCO3)o1	4.0	92.2*	347.7
COc1cc(/C=C2/SC(=S)N(Cc3ccccc3)C2=O)ccc1O	-1.4	-1.9	237.0
O=C(CSC1=NCCN1)NC1CCCCCC1	1.8	4.9	193.3

Screening data (PubChem)
